Measured values published in publication PMC3466779 (Biochemistry, 2012).
Several values for one entry are separate records, joined by “and”; a condition that tells them apart may be missing. Equal entries are not always repeated.

How the values were obtained:
MtATP-PRT [1] = target: T1, MtATP-PRT (Mycobacterium tuberculosis, UniProt P9WMN1); experiment: Steady-state kinetics: initial velocities of the forward reaction; assay type: biochemical
T1 sequence (P9WMN1 1-284): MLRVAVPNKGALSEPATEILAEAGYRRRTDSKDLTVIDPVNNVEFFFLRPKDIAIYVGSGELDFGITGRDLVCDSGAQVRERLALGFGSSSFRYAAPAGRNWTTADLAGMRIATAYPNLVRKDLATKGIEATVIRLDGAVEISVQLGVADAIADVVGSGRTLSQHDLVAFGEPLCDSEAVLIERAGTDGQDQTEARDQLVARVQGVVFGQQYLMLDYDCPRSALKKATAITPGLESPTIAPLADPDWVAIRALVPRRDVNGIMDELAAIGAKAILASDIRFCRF

MtATP-PRT [2] = target: T1, MtATP-PRT; experiment: Pre-steady-state stopped-flow burst kinetics; assay type: biochemical
MtATP-PRT [3] = target: T1, MtATP-PRT; experiment: STD-NMR saturation transfer; assay type: binding; settings: 0.6 mM L-histidine, 30 μM HisG, 25 °C
Outline: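 STD 1H NMR was run at 14.4 T with 30 μM enzyme and 0.6 mM L-histidine in 50 mM sodium phosphate at each pH, 25 °C. Saturation times of 0.2–2.0 s in 0.2 s steps were recorded interleaved, with on-resonance protein presaturation at 0.8 ppm. A single off-resonance control used 2 s. Water was suppressed by excitation sculpting. Read-out was percent transfer per histidine proton.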

MtATP-PRT [4] = target: T1, MtATP-PRT; experiment: Steady-state inhibition studies with L-histidine; assay type: biochemical; settings: for Kii: 7 mM MgCl2, 200 mM KCl
MtATP-PRT [5] = target: T1, MtATP-PRT; experiment: pH studies of L-histidine inhibition; assay type: biochemical; settings: 0.8 mM PRPP fixed
MtATP-PRT [6] = target: T1, MtATP-PRT; experiment: Gel filtration, solution oligomeric state; settings: 20 mM Tris-HCl pH 8, 100 mM NaCl; 2 mM L-histidine, or ATP
Outline: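 Recombinant enzyme was expressed in E. coli BL21(DE3)pLysS and Ni-NTA purified. It was injected at 0.1–10 mg/mL onto a Sephacryl S-200 column calibrated with molecular-weight standards. Elution was isocratic for 1.5 column volumes at 0.5 mL/min in 20 mM Tris-HCl pH 8, 100 mM NaCl, with or without 2 mM L-histidine. Apparent mass was read from elution position.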

[7] = no reference given, cited from earlier work
[8] = target: Lactococcus lactis ATP-PRT; settings: pH 8; cited from earlier work

Structure (SMILES): O[C@@H](CS)[C@@H](O)CS [DTT]
- effect of the thiol reducing agent on the time course (MtATP-PRT [1]; data not shown): did not alter the time course

Structure (SMILES): N[C@@H](Cc1c[nH]cn1)C(=O)O [L-histidine]
- Kd (MtATP-PRT [2]): 27.9 ± 3.2 µM
- koff (MtATP-PRT [2]; pH 8.5, read-out: koff,L-histidine): 0.95 ± 0.03 s⁻¹
- kon (MtATP-PRT [2]; pH 8.5, read-out: kon,L-histidine): 4880 ± 717 M⁻¹ s⁻¹
- % saturation transfer to L-histidine protons, Cα-H (MtATP-PRT [3]; pH 5.5): 0%
- % saturation transfer to L-histidine protons, Cβ-H2 (MtATP-PRT [3]; pH 5.5): 0%
- % saturation transfer to L-histidine protons, Cδ2-H (MtATP-PRT [3]; pH 5.5): 0%
- % saturation transfer to L-histidine protons, Cε1-H (MtATP-PRT [3]; pH 5.5): 0%
- % saturation transfer to L-histidine protons, Cα-H (MtATP-PRT [3]; pH 6.0): 0%
- % saturation transfer to L-histidine protons, Cβ-H2 (MtATP-PRT [3]; pH 6.0): 0%
- % saturation transfer to L-histidine protons, Cδ2-H (MtATP-PRT [3]; pH 6.0): 0%
- % saturation transfer to L-histidine protons, Cε1-H (MtATP-PRT [3]; pH 6.0): 0%
- % saturation transfer to L-histidine protons, Cα-H (MtATP-PRT [3]; pH 6.5): 0%
- % saturation transfer to L-histidine protons, Cβ-H2 (MtATP-PRT [3]; pH 6.5): 0%
- % saturation transfer to L-histidine protons, Cδ2-H (MtATP-PRT [3]; pH 6.5): 0%
- % saturation transfer to L-histidine protons, Cε1-H (MtATP-PRT [3]; pH 6.5): 0%
- % saturation transfer to L-histidine protons, Cα-H (MtATP-PRT [3]; pH 7.5): 0%
- % saturation transfer to L-histidine protons, Cβ-H2 (MtATP-PRT [3]; pH 7.5): 0%
- % saturation transfer to L-histidine protons, Cδ2-H (MtATP-PRT [3]; pH 7.5): 0%
- % saturation transfer to L-histidine protons, Cε1-H (MtATP-PRT [3]; pH 7.5): 0%
- % saturation transfer to L-histidine protons, Cα-H (MtATP-PRT [3]; pH 8.0): 0%
- % saturation transfer to L-histidine protons, Cβ-H2 (MtATP-PRT [3]; pH 8.0): 0%
- % saturation transfer to L-histidine protons, Cδ2-H (MtATP-PRT [3]; pH 8.0): 36.9%
- % saturation transfer to L-histidine protons, Cε1-H (MtATP-PRT [3]; pH 8.0): 40.4%
- % saturation transfer to L-histidine protons, Cα-H (MtATP-PRT [3]; pH 8.5): 0%
- % saturation transfer to L-histidine protons, Cβ-H2 (MtATP-PRT [3]; pH 8.5): 0%
- % saturation transfer to L-histidine protons, Cδ2-H (MtATP-PRT [3]; pH 8.5): 81.6%
- % saturation transfer to L-histidine protons, Cε1-H (MtATP-PRT [3]; pH 8.5): 88.2%
- % saturation transfer to L-histidine protons, Cα-H (MtATP-PRT [3]; pH 9.0): 0%
- % saturation transfer to L-histidine protons, Cβ-H2 (MtATP-PRT [3]; pH 9.0): 0%
- % saturation transfer to L-histidine protons, Cδ2-H (MtATP-PRT [3]; pH 9.0): 100%
- % saturation transfer to L-histidine protons, Cε1-H (MtATP-PRT [3]; pH 9.0): 100%
- Ki (MtATP-PRT [4]): 25.7 ± 12.8 µM
- IC50 (MtATP-PRT [4]; IC50,L-histidine, 50 mM Tris-HCl pH 8.5, 7 mM MgCl2, 200 mM KCl, 1.6 mM ATP, 0.8 mM PRPP, 25 °C): 33.3 µM and 33 µM
- Hill number (MtATP-PRT [4]; IC50 curve, pH 8.5, 1.6 mM ATP, 0.8 mM PRPP): 1.5
- Kii (MtATP-PRT [4]; pH 8.50 (Tris-HCl), varied ATP, 0.8 mM PRPP fixed, 25 °C): 27.9 ± 1.9 µM
- Kii (MtATP-PRT [4]; pH 8.50, varied PRPP, 1.6 mM ATP fixed, 25 °C): 23.5 ± 6.5 µM
- nature of inhibition versus ATP (in words) (MtATP-PRT [4]; varied ATP, saturating PRPP, pH 8.5): linear and uncompetitive
- nature of inhibition versus PRPP (in words) (MtATP-PRT [4]; varied PRPP, saturating ATP, pH 8.5): linear and noncompetitive
- Kii (MtATP-PRT [5]; pH 8.00, varied ATP): 4 µM and 4.0 ± 0.4 µM
- Kii (MtATP-PRT [5]; pH 8.25, varied ATP): 7.9 ± 1.5 µM
- Kii (MtATP-PRT [5]; pH 8.50 (pH series), varied ATP): 28.3 ± 2.1 µM
- Kii (MtATP-PRT [5]; pH 8.75, varied ATP): 26.8 ± 1.5 µM
- Kii (MtATP-PRT [5]; pH 9.00, varied ATP): 50.4 ± 5.5 µM
- Kii (MtATP-PRT [5]; pH 9.25, varied ATP): 109.4 ± 6.8 µM
- influence of ligand on the hexameric oligomeric state of MtATP-PRT (MtATP-PRT [6]): not influenced
- pKa of the imidazole group ([7]; background statement): ~6.0
- pKa of the α-amino group ([7]; stated in discussion): ~9
- Ki [8]: 81 µM

Structure (SMILES): [Cl-].[Cl-].[Mg+2] [MgCl2]
- Kact,Mg^2+ (MtATP-PRT [1]; Table 1, saturating substrates, 200 mM KCl, 25 °C): 1900 ± 600 µM
- Apparent Kact for MgCl2 (MtATP-PRT [1]; saturating concentrations of both substrates, 200 mM KCl): 1.9 ± 0.6 mM
